This note sets out measurements from ChEMBL document CHEMBL2040739, “Effect of phosphodiesterase 7 (PDE7) inhibitors in experimental autoimmune encephalomyelitis mice. Discovery of a new chemically diverse family of compounds” (J Med Chem, 2012).

SMILES strings stand for the structures. Activity calls are given as the source filed them. The rule behind the calls is not given here.

The target in data set [1] is T1, High affinity 3',5'-cyclic-AMP phosphodiesterase 7A (Homo sapiens, UniProt Q13946). Briefly: Inhibition of human recombinant PDE7A1-mediated [3H]cAMP hydrolysis at 10 uM after 20 mins by scintillation proximity assay. The gist of the method:
(§1)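 Scintillation proximity assay with human recombinant full-length enzyme: PDE7A1 or PDE3A at 0.02 unit, or PDE7B at 0.5 unit. Enzyme incubated with 5 nCi [3H]cAMP for 20 min at 30 °C. SPA beads added, shaken 1 h at room temperature, then settled 30 min before counting. Single-point screens at 10 μM run in duplicate. IC50 from a sigmoidal dose−response fit.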
For orientation: In a scintillation proximity assay essentially only radioactivity close to the scintillant gives light.

Data set [2] deals with Microglia. Briefly: Antiinflammatory activity in rat microglia cells assessed as inhibition of LPS-induced nitrite production at 30 uM incubated for 1 hr prior to LPS-challenge measured after 24 hrs by Griess method. The class given is functional, cell-based. An outline of the steps:
(§2)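 Glial cells from neonatal rat cerebral cortex; microglia and astrocytes separated by shaking and cultured 1 week. Purity >98% by OX42 and GFAP staining. Microglia kept with 10 ng/mL GM-CSF. Cells given compound for 1 h, then LPS (10 μg/mL) for 24 h. Nitrite in the supernatant measured by Griess reaction at 492/540 nm. Mean ± SD of six replications in three experiments.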
For orientation: Griess reagent forms a coloured azo dye with nitrite.

The subject of data set [3] is Astrocyte. The data set is described as follows: Antiinflammatory activity in rat astrocytes assessed as inhibition of LPS-induced nitrite production at 30 uM incubated for 1 hr prior to LPS-challenge measured after 24 hrs by Griess method. The class given is functional, cell-based. The gist of the method:
as §2

For data set [4], the target named is T1, High affinity 3',5'-cyclic-AMP phosphodiesterase 7A. The data set is described as follows: Inhibition of PDE7A1.
For data set [5] the target is unchanged. Briefly: Inhibition of human recombinant PDE7A1-mediated [3H]cAMP hydrolysis after 20 mins by scintillation proximity assay. The gist of the method: as §1
The nature of data set [6]: Cytotoxicity against rat microglia cells at 5 to 10 uM after 16 hrs by MTT assay. It counts as cell-based. An outline of the steps:
(§3)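 Primary neonatal rat cortical astrocytes or microglia, after 1 week in culture, exposed to compound for 16 h. MTT at 0.5 mg/mL for 4 h, then solubilized in 10% SDS/0.01 M HCl for 12 h in the dark. Absorbance read at 595 nm. Six replications in three experiments.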

The nature of data set [7]: Cytotoxicity against rat astrocytes at 5 to 10 uM after 16 hrs by MTT assay. It counts as cell-based. Particulars: astrocyte. The gist of the method: as §3
In general terms: Tetrazolium assays rely on reduction of a dye to a coloured formazan, in cell work by metabolically active cells.

The subject of data set [8] is Microglia. Briefly: Antiinflammatory activity in rat microglia cells assessed as inhibition of LPS-induced nitrite production at 5 to 10 uM incubated for 1 hr prior to LPS-challenge measured after 24 hrs by Griess method. It counts as functional, cell-based. An outline of the steps: as §2
Data set [9] has as its system Astrocyte. Briefly: Antiinflammatory activity in rat astrocytes assessed as inhibition of LPS-induced nitrite production at 5 to 10 uM incubated for 1 hr prior to LPS-challenge measured after 24 hrs by Griess method. The class given is functional, cell-based. The gist of the method: as §2
The target in data set [10] is T2, cGMP-inhibited 3',5'-cyclic phosphodiesterase 3A (Homo sapiens, UniProt Q14432). The data set is described as follows: Inhibition of human recombinant PDE3A-mediated [3H]cAMP hydrolysis at 10 uM after 20 mins by scintillation proximity assay. The gist of the method: as §1
T2 sequence (Q14432 whole entry): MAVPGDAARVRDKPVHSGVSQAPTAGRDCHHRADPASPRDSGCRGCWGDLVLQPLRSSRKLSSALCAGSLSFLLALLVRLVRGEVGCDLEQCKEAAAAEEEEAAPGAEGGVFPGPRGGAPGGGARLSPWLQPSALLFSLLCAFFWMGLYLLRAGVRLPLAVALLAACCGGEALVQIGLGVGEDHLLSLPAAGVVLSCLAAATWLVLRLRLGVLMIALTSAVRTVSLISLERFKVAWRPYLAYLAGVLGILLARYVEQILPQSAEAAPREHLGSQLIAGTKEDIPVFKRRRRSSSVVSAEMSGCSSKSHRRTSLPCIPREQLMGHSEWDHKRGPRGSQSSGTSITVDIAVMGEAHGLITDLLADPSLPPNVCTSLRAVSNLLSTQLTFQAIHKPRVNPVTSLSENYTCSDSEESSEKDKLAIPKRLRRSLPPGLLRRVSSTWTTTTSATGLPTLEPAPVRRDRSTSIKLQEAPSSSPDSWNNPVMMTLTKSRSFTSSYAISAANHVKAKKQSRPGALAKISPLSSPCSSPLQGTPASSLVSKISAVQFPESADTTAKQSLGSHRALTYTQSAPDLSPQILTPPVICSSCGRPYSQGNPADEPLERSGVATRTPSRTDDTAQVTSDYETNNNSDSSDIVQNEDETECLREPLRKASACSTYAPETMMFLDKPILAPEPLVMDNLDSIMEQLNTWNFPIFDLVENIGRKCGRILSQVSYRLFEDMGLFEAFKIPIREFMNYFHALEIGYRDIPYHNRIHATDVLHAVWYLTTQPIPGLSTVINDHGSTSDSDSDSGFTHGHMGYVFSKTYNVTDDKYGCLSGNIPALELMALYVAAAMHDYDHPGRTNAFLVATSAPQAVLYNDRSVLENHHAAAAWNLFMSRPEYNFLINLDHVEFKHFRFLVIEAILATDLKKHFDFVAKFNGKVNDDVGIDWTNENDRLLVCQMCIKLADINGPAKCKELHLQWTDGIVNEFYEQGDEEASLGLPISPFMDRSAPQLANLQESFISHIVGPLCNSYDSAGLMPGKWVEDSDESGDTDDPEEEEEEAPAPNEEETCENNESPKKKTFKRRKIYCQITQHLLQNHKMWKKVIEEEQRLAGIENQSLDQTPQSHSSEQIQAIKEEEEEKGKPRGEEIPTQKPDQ
Data set [11] concerns the target T2, cGMP-inhibited 3',5'-cyclic phosphodiesterase 3A. The data set is described as follows: Inhibition of human recombinant PDE3A-mediated [3H]cAMP hydrolysis after 20 mins by scintillation proximity assay. An outline of the steps:
as §1

The species named for data set [12] is Homo sapiens. Briefly: Selectivity index, ratio of IC50 for human recombinant PDE7A1 to IC50 for human recombinant PDE3A. The gist of the method:
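Ratio of IC50 values for PDE7A1 and PDE3A, each obtained by scintillation proximity assay with [3H]cAMP for 20 min at 30 °C.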

Data set [13] concerns the target T3, High affinity 3',5'-cyclic-AMP phosphodiesterase 7A (Mus musculus) (UniProt P70453).
T3 sequence (whole entry): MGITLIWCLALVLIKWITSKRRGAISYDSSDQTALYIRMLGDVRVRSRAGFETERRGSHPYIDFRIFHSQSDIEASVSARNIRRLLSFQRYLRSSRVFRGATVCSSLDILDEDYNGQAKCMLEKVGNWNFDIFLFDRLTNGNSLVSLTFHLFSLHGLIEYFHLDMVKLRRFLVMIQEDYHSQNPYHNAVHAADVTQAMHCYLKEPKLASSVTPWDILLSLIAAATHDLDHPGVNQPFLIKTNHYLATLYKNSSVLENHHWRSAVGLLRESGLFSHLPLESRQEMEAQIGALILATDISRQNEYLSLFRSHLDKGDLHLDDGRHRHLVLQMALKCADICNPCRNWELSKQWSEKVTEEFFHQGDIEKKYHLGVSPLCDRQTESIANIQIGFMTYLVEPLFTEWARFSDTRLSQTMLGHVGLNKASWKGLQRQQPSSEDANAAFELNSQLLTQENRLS
The data set is described as follows: Inhibition of PDE7A1 in mouse RAW cells assessed as increase in cAMP level at 10 to 30 uM after 60 mins by enzyme immunoassay. It counts as cell-based. An outline of the steps: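 RAW cells seeded at 3 × 10^4 per well and incubated overnight. Compound added for 60 min at 10 or 30 μM. Intracellular cAMP quantified by enzyme immunoassay kit.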

The target of data set [14] is T1, High affinity 3',5'-cyclic-AMP phosphodiesterase 7A. Briefly: Competitive inhibition of human recombinant PDE7A1 using 5 nM to 2 uM cAMP as substrate by Lineweaver-Burk plot analysis. An outline of the steps: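 PDE7A1 scintillation proximity assay with unlabeled cAMP varied from 5 nM to 2 μM, against fixed [3H]cAMP tracer. Two inhibitor concentrations tested, with AMP formation measured. Data analysed by Lineweaver−Burk plots. Triplicate measurements, mean ± SEM.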

T1 sequence (Q13946 whole entry): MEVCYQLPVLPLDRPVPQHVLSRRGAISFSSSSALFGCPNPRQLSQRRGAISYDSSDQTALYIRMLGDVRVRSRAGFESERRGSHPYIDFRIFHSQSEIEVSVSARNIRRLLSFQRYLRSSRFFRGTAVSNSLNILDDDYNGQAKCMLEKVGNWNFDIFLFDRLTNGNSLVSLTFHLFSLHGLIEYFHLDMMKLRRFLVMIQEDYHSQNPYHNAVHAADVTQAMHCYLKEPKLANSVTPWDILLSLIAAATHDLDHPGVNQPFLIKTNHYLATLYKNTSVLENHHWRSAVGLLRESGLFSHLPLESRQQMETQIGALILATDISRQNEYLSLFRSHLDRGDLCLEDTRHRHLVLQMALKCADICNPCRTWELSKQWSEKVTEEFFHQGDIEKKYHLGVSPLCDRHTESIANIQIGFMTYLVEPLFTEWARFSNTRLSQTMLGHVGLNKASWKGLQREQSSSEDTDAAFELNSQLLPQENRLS

The inhibition is the change of the read-out against control, counted positive when it falls. In the case of `COc1cc(COC(=O)c2ccc(-c3ccccc3Cl)o2)cc(OC)c1OC`, in [1], the inhibition turned out to be 34.6%.

For `COc1ccc(C2CNC(=O)C2)cc1OC1CCCC1` (stereo unspecified), the outcome in data set [2] and in data set [3] was Active.

For the molecule `CCOc1cc(COC(=O)c2ccc(-c3ccccc3)o2)cc(OCC)c1OCC`, the inhibition in data set [1] worked out at 30.8%.

Regarding `COc1cc(C(=O)OCc2ccc(-c3ccc(Cl)cc3Cl)o2)cc(OC)c1OC`, the inhibition in data set [1] stood at 24.4%.

Take `COc1cc(COC(=O)c2ccco2)cc(OC)c1OC`: the inhibition in data set [1] was 10%.

On to `COc1ccc(-c2ccc(C(=O)OCc3cc(OC)c(OC)c(OC)c3)o2)cc1`, for which the inhibition in data set [1] was determined as 14%.

Regarding `CCOc1cc(COC(=O)c2ccc(-c3ccc(C)cc3)o2)cc(OCC)c1OCC`, in [1], the inhibition was 28%.

For orientation: IC50 means the midpoint of a concentration-inhibition curve. `CCOc1cc(C(=O)OCc2ccc(-c3ccc([N+](=O)[O-])cc3C)o2)cc(OCC)c1OCC` gave an IC50 in [4] of 0.58 µM. For the same molecule, the inhibition in data set [1] turned out to be 29%.

`CCOc1cc(C(=O)OCc2ccc(-c3ccc([N+](=O)[O-])cc3)o2)cc(OCC)c1OCC`: the inhibition in [1] was 39.9%.

Turning to `CCOc1cc(COC(=O)c2ccc(-c3ccc(Cl)cc3Cl)o2)cc(OCC)c1OCC`, the inhibition in data set [1] was 31.1%.

As for `COc1ccc(COC(=O)c2ccc(-c3ccccc3)o2)cc1`, the inhibition in [1] was 44.8%.

`COc1cc(COC(=O)c2ccc(-c3ccc(C)cc3)o2)cc(OC)c1OC`: the inhibition in data set [1] turned out to be 30.7%.

Molecule `CCOC(=O)c1sc(NC(=O)C(CC)OC(=O)C(CC(C)C)NC(=O)c2ccccc2)nc1C` (stereo unspecified) showed an IC50 in data set [4] of 0.86 µM.

On to `COc1cc(COC(=O)c2ccc(-c3cc(C(F)(F)F)ccc3Cl)o2)cc(OC)c1OC`, for which the inhibition in data set [1] came to 8%.

In [4], `CC1CCCCC1NC(=O)C(c1ccccc1Cl)N(CCc1ccccc1Cl)C(=O)CCl` (stereo unspecified) showed an IC50 of 0.88 µM.

For the molecule `CCOc1cc(COC(=O)c2ccc(-c3ccc([N+](=O)[O-])cc3)o2)cc(OCC)c1OCC`, in data set [1], the inhibition was 29.2%.

Turning to `CCOc1cc(C(=O)OCc2ccc(-c3ccc(Cl)cc3Cl)o2)cc(OCC)c1OCC`, in data set [1], the inhibition is 3.7%.

Regarding `COc1cc(COC(=O)c2ccc(C)o2)cc(OC)c1OC`, the inhibition in data set [1] is -9.9%.

As for `CCOc1cc(C(=O)OCc2ccc(-c3ccccc3)o2)cc(OCC)c1OCC`, the inhibition in [1] is 48.8%; in [10], 3%. In addition, the IC50 was 12.3 µM in [5] and 104 µM in data set [11]. For the same molecule, the Activity entry in data set [6] and in data set [7] was “Non-toxic” in each case. For the same molecule, the outcome in [8] and in data set [9] was Active. Moreover, the Ratio IC50 in data set [12] stood at 0.12.

Regarding `COc1cc(COC(=O)c2ccc(-c3ccc(Cl)cc3Cl)o2)cc(OC)c1OC`, the inhibition in [1] is 38.3%.

In the case of `COc1cc(COC(=O)c2ccc(-c3ccc(C)cc3[N+](=O)[O-])o2)cc(OC)c1OC`, in [1], the inhibition was 28.8%.

As to `COc1cc(COC(=O)c2ccc(-c3ccc(Cl)cc3[N+](=O)[O-])o2)cc(OC)c1OC`, the figures for the inhibition in data set [1] and in [10] were 49.1% and 11%, respectively. Besides, in [5], the IC50 worked out at 7.31 µM. The Activity entry in data set [6] and in data set [7] was “Non-toxic” in each case. For the same molecule, the outcome in data set [8] and in data set [9] was Active.

Turning to `COc1cc(CNC(=O)c2ccc(-c3cccc(C(F)(F)F)c3)o2)cc(OC)c1OC`, the inhibition in data set [1] turned out to be 23.5%.

Regarding `COc1ccc(COC(=O)c2ccc(-c3ccc(Cl)cc3[N+](=O)[O-])o2)cc1`, the inhibition in [1] worked out at 41.6%.

In the case of `COc1cc(COC(=O)c2ccc(-c3ccc([N+](=O)[O-])cc3)o2)cc(OC)c1OC`, the inhibition in data set [1] came to 48%; in [10] it was 57.1%. The IC50 amounted to 14.1 µM in data set [5] and 3.4 µM in data set [11]. In addition, the Activity result in [6] and in [7] was “Non-toxic” each time. Further, the outcome in data set [8] and in data set [9] was Active. In addition, the Ratio IC50 in data set [12] amounted to 4.15.

With `COc1cc(C(=O)OCc2ccc(-c3ccc([N+](=O)[O-])cc3)o2)cc(OC)c1OC`, the inhibition in data set [1] is 49.5%. Moreover, in [5], the half-maximal inhibitory concentration (IC50) stood at 33.4 µM.

Consider `Cc1ccc([N+](=O)[O-])cc1S(=O)(=O)N(C)C`, for which the IC50 in data set [5] turned out to be 0.09 µM. The outcome in data set [2] and in data set [3] was Active. Besides, the inhibition entry in data set [13] is “Active”.

Take `CCOc1cc(C(=O)OCc2ccc(-c3ccc(C)cc3)o2)cc(OCC)c1OCC`: in [1], the inhibition came out at 16.4%.

Regarding `COc1cc(COC(=O)c2ccc(-c3cccc(C(F)(F)F)c3)o2)cc(OC)c1OC`, the inhibition in [1] came to 14%.

Usually Ki stands for the dissociation constant of the complex between target and ligand, obtained from inhibition or displacement. For `COc1cc(CNC(=O)c2ccc(-c3ccc(C)cc3[N+](=O)[O-])o2)cc(OC)c1OC`, the inhibition in data set [1] is 70.5%; in data set [10] it was 49.6%. Moreover, in data set [14], the inhibition constant (Ki) came to 7.22 µM. Further, the figures for the concentration for half-maximal inhibition (IC50) in [5] and in data set [11] were 3.2 µM and 3.9 µM, respectively. Also, the Activity result in data set [6] and in data set [7] was “Non-toxic” each time. Further, the result in data set [8] and in data set [9] was Active. Besides, the Ratio IC50 in data set [12] amounted to 0.82.

As to `COc1cc(COC(=O)c2ccc(-c3ccccc3C(F)(F)F)o2)cc(OC)c1OC`, the inhibition in data set [1] was determined as 54.9%; in [10] it was 74.9%. For the same molecule, the IC50 turned out to be 2.63 µM in [5] and 1.8 µM in [11]. Besides, the Activity entry in [6] and in data set [7] was “Non-toxic” each time. In addition, the result in data set [8] and in [9] was Active. Moreover, the Ratio IC50 in data set [12] was 1.44.
